Drawing on ChEMBL document CHEMBL1145827, “Structure-activity relationship comparison of (S)-2beta-substituted 3alpha-(bis[4-fluorophenyl]methoxy)tropanes and (R)-2beta-substituted 3beta-(3,4-dichlorophenyl)tropanes at the dopamine transporter” (J Med Chem, 2003), this text covers Ki and IC50 for 20 compounds.

By Ki is commonly meant a dissociation constant, usually derived from enzyme kinetics or from competition with a known ligand. The term IC50 denotes the concentration that gives 50% inhibition. Low readings indicate higher potency, high ones lower potency.

For experiment [1], the target named is T1, Sodium-dependent dopamine transporter (Rattus norvegicus, UniProt P23977). The experiment can be described thus: Binding affinity towards dopamine transporter. The essentials: (§1)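 Rat brain DAT, radioligand displacement with [3H]WIN 35,428. Ki from at least three independent experiments, each run in triplicate.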
Experiment [2] concerns the target T1, Sodium-dependent dopamine transporter. Description: In vitro dopamine transporter binding affinity using [3H]WIN-35428 as radioligand was determined.
Experiment [3] has the same target. The experiment can be described thus: In vitro potency for inhibiting [3H]- dopamine uptake in rat brain was determined. The class given is functional, tissue-based. The essentials: (§2)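 [3H]Dopamine uptake inhibition in rat brain synaptosomes, reported as IC50.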
For experiment [4], the target named is Norepinephrine transporter (Rattus norvegicus, UniProt Q9WTR4). The experiment can be described thus: Binding affinity towards norepinephrine transporter using [3H]nisoxetine as radioligand was determined. The method in brief: (§3)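 Radioligand displacement binding for SERT, NET and muscarinic receptors. Ki from at least three independent experiments, each run in triplicate.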

Experiment [5] concerns the target T1, Sodium-dependent dopamine transporter. Description: In vitro potency for inhibiting [3H]- dopamine uptake was determined. In kind it is functional. The method in brief: as §2
The target of experiment [6] is T2, Muscarinic acetylcholine receptor M1 (Rattus norvegicus, UniProt P08482).
T2 sequence (P08482 whole entry): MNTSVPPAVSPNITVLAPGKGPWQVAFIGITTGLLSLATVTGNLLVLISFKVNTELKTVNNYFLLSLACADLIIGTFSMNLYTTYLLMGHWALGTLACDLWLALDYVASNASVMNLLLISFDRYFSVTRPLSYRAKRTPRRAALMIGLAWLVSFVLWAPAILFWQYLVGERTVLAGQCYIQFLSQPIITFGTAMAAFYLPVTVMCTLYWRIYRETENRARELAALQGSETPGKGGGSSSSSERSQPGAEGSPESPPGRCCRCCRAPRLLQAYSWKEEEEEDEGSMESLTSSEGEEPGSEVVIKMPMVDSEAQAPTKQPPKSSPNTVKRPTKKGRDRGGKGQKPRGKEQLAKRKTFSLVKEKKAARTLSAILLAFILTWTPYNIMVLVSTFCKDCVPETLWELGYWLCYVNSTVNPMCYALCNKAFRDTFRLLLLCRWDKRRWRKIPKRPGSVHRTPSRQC
Description: Binding affinity towards Muscarinic acetylcholine receptor M1 using [3H]pirenzepine as radioligand was determined. The method in brief: as §3

Experiment [7] has as its target Sodium-dependent serotonin transporter (Rattus norvegicus, UniProt P31652). The experiment can be described thus: Binding affinity towards serotonin transporter using [3H]citalopram as radioligand was determined. The method in brief: as §3
The target in experiment [8] is T1, Sodium-dependent dopamine transporter. Description: In vitro inhibitory activity of dopamine transporter using [3H]WIN-35428 as radioligand was determined. The method in brief: as §1

Chain of Norepinephrine transporter (Q9WTR4 whole entry): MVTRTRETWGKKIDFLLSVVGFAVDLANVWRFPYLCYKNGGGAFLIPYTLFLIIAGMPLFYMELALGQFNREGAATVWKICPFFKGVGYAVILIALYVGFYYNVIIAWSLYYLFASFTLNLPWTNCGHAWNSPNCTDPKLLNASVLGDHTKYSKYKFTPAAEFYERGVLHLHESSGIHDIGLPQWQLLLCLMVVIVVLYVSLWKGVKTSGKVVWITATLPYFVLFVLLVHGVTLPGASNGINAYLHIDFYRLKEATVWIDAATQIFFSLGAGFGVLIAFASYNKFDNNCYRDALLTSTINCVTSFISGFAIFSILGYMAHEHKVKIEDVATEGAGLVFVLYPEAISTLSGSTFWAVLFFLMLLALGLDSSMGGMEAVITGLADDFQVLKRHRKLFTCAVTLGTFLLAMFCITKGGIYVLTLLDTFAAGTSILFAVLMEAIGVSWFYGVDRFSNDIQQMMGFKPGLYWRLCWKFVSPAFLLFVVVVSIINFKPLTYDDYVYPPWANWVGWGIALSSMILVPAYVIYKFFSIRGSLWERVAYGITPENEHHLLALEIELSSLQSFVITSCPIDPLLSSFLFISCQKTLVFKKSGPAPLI
T1 sequence (P23977 whole entry): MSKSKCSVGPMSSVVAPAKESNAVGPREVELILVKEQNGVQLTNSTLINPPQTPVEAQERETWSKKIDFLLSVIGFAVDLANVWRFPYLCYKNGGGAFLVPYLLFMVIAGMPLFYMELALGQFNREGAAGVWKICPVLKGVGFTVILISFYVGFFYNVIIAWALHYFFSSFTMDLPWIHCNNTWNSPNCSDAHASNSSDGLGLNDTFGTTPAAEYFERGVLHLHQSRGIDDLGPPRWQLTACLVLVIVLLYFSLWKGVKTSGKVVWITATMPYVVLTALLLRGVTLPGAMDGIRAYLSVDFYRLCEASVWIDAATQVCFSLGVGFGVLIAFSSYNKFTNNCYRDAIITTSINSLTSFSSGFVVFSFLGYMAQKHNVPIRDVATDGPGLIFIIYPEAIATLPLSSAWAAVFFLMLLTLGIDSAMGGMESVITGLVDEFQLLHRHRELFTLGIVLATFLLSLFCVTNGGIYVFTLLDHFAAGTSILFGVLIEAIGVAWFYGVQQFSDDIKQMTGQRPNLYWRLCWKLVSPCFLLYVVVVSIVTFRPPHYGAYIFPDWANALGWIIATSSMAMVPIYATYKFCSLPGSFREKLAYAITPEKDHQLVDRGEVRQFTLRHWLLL
Chain of Sodium-dependent serotonin transporter (P31652 whole entry): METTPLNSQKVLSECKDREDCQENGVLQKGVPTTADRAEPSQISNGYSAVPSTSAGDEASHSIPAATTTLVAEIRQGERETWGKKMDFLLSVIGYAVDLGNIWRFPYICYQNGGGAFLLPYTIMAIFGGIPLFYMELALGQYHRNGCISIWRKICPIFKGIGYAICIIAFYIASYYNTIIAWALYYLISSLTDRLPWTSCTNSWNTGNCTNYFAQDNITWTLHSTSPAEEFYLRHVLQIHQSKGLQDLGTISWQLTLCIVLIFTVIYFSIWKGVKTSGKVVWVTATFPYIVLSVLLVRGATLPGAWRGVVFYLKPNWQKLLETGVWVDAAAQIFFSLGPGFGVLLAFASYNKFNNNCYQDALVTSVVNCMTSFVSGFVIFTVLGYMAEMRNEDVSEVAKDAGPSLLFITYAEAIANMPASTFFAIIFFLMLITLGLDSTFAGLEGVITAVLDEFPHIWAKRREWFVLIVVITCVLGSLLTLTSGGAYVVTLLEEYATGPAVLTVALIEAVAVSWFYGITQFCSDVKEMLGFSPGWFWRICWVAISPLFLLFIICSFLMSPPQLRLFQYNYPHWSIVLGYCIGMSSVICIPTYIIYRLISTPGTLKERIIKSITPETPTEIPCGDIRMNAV

With `CN1C2CCC1[C@@H](C(=O)OCCc1ccccc1)[C@@H](c1ccc(Cl)c(Cl)c1)C2` (some centres undefined), the figures for the inhibition constant Ki in experiment [1] and in experiment [2] were 100 nM and 10.9 nM, respectively. The same compound showed an IC50 in experiment [3] of 3.2 nM.

Turning to `CCOC(=O)[C@@H]1C2CCC(C[C@@H]1OC(c1ccc(F)cc1)c1ccc(F)cc1)N2C` (some centres undefined), the results for the Ki in experiment [4] and in experiment [2] were 629 nM and 16.4 nM, respectively. The compound further came in with an IC50 in experiment [5] of 1.8 nM.

`CN1C2CCC1[C@@H](C(=O)OCCc1ccccc1)[C@@H](OC(c1ccc(F)cc1)c1ccc(F)cc1)C2` (some centres undefined) yielded a Ki in experiment [2] of 36.7 nM. Inhibition in experiment [5] was half-maximal at 2.6 nM (IC50).

`CN1C2CCC1[C@@H](C(=O)OCCc1ccc(N)cc1)[C@@H](OC(c1ccc(F)cc1)c1ccc(F)cc1)C2` (some centres undefined): the inhibition constant (Ki) was 263 nM in experiment [6], 1340 nM in experiment [4], 1500 nM in experiment [7] and 36.7 nM in experiment [2]. In experiment [5], this compound showed an IC50 of 8 nM.

In experiment [8], `CN1C2CCC1[C@@H](C(=O)OCCc1ccc(N=[N+]=[N-])c(I)c1)[C@@H](OC(c1ccc(F)cc1)c1ccc(F)cc1)C2` (some centres undefined) displayed a half-maximal inhibitory concentration (IC50) of 210 nM.

Turning to `CC(C)OC(=O)[C@@H]1C2CCC(C[C@@H]1OC(c1ccc(F)cc1)c1ccc(F)cc1)N2C` (single isomer, unassigned; (+)), the inhibitory constant (Ki) was 2680 nM in experiment [6], 642 nM in experiment [4] and 12000 nM in experiment [7].

For the compound `CN1C2CCC1[C@@H](C(=O)OCc1ccccc1)[C@@H](OC(c1ccc(F)cc1)c1ccc(F)cc1)C2` (single isomer, unassigned; (+)), the results for the Ki in experiment [6], in experiment [4] and in experiment [7] were 4380 nM, 2230 nM and 2040 nM, respectively.

Take `CN1C2CCC1[C@@H](C(=O)OCCc1ccccc1)[C@@H](OC(c1ccc(F)cc1)c1ccc(F)cc1)C2` (single isomer, unassigned; (+)): the Ki came to 354 nM in experiment [6], 1030 nM in experiment [4] and 3160 nM in experiment [7].

With `COC(=O)[C@@H]1C2CCC(C[C@@H]1OC(c1ccc(F)cc1)c1ccc(F)cc1)N2C` (single isomer, unassigned; (+)), the Ki in experiment [4] came out at 269 nM.

Take `CC(C)OC(=O)[C@@H]1C2CCC(C[C@@H]1c1ccc(Cl)c(Cl)c1)N2C` (some centres undefined): the Ki was determined as 100 nM in experiment [1] and 17.9 nM in experiment [2]. In addition, in experiment [3], the IC50 stood at 2.7 nM.

Turning to `COC(=O)[C@@H]1C2CCC(C[C@@H]1c1ccc(Cl)c(Cl)c1)N2C` (some centres undefined), the Ki in experiment [1] came out at 100 nM; in experiment [6], 3140 nM; in experiment [4], 15.8 nM; in experiment [7] it was 1.46 nM; in experiment [2] it was 6.3 nM. 1.4 nM corresponded to half-maximal inhibition in experiment [3] (IC50).

As for `COC(=O)[C@@H]1C2CCC(C[C@@H]1OC(c1ccc(F)cc1)c1ccc(F)cc1)N2C` (some centres undefined), half-maximal inhibition in experiment [5] (IC50) required 1.5 nM.

In experiment [8], `CN1C2CCC1[C@@H](C(=O)OCCc1ccc(N=[N+]=[N-])c(I)c1)[C@@H](c1ccc(Cl)c(Cl)c1)C2` (some centres undefined) gave a concentration for half-maximal inhibition (IC50) of 14.5 nM.

For the compound `CN1C2CCC1[C@@H](C(=O)OCc1ccccc1)[C@@H](c1ccc(Cl)c(Cl)c1)C2` (some centres undefined), the Ki in experiment [1] came out at 100 nM; in experiment [2] it was 34.7 nM. The compound further came in with an IC50 in experiment [3] of 19 nM.

In turn, `CN1C2CCC1[C@@H](C(=O)OCCc1ccc(N)c(I)c1)[C@@H](OC(c1ccc(F)cc1)c1ccc(F)cc1)C2` (some centres undefined) showed a Ki in experiment [2] of 42.3 nM.

`CCOC(=O)[C@@H]1C2CCC(C[C@@H]1c1ccc(Cl)c(Cl)c1)N2C` (some centres undefined): the inhibition constant Ki in experiment [1] came out at 100 nM; in experiment [2], 5.54 nM. In experiment [3], this compound yielded a half-inhibitory concentration (IC50) of 1.9 nM.

For `CN1C2CCC1[C@@H](C(=O)OCCc1ccc([N+](=O)[O-])cc1)[C@@H](OC(c1ccc(F)cc1)c1ccc(F)cc1)C2` (some centres undefined), the Ki in experiment [2] was 97.7 nM. The compound also showed a half-inhibitory concentration (IC50) in experiment [5] of 3.3 nM.

For `CN1C2CCC1[C@@H](C(=O)OCCc1ccc(N=C=S)cc1)[C@@H](OC(c1ccc(F)cc1)c1ccc(F)cc1)C2` (some centres undefined), the IC50 in experiment [8] stood at 537 nM.

As to `CC(C)OC(=O)[C@@H]1C2CCC(C[C@@H]1OC(c1ccc(F)cc1)c1ccc(F)cc1)N2C` (some centres undefined), the affinity in experiment [2] corresponds to a Ki of 30.3 nM. In addition, inhibition in experiment [5] was half-maximal at 6.2 nM (IC50).

`CN1C2CCC1[C@@H](C(=O)OCc1ccccc1)[C@@H](OC(c1ccc(F)cc1)c1ccc(F)cc1)C2` (some centres undefined) returned a Ki in experiment [2] of 48.4 nM. In experiment [5], this compound had a concentration for half-maximal inhibition (IC50) of 2.2 nM.
